Screening results as filed in PubChem.
An excerpt weighted towards active compounds, which were near 4.4% of everything screened.
NR3A LBD binder = binders of NR3A ligand-binding domain, primary screen, biophysical, differential scanning fluorimetry, uHTS; Tm shift relative to glycine control, % at 25 µM; NR3A LBD differential scanning fluorimetry, Tm shift; 0% = protein alone, 100% = glycine-bound protein; Glutamate receptor ionotropic, NMDA 3A (GRIN3A) ligand-binding domain; AID 1259313, 2017; actives 2.5% (n = 340,000);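 active means melting temperature shift of at least 10% of the positive control shift, at one fixed dose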
MPTP block = mitochondrial permeability transition pore inhibitors, primary screen, biochemical, isolated mouse mitochondria, absorbance | inhibition, % at 10 µM | AID 602449, 2012 | actives 1.4% (n = 360,000) | Ca2+ swelling absorbance, 30 min;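 active means inhibition of 50% or more, scaled per plate between neutral and stimulator controls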;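 further: 0% = DMSO wells given calcium and 100% = 1 mM EGTA wells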
SENP1 FRET inh = human SENP1 catalytic domain inhibitors, primary screen, biochemical, FRET, uHTS; recombinant SENP1 catalytic domain, CyPet-SUMO1-YPet FRET cleavage; actives 0.21% (n = 360,000); Sentrin-specific protease 1 (Homo sapiens), Q9P0U3; inhibition, % at 10 µM; AID 624204, 2012;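 active means inhibition at least 30% at 10 µM, raw YFP signal under a set limit, fluorescence ratio 0.5 to 1.5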;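 further: 0% = enzyme with DMSO and 100% = no enzyme wells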
Target sequence (Q9P0U3 419-644 limits assumed): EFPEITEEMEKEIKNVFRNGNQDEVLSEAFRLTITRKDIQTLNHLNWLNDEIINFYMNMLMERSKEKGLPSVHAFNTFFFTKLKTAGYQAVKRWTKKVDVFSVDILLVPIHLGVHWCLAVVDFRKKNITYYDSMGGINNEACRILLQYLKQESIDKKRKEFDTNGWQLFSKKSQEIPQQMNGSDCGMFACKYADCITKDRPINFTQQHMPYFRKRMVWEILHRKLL
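Controls: no-enzyme wells low, DMSO-plus-enzyme wells high control. Test system: human recombinant His6-tagged SENP1 catalytic domain enzyme. Reagent: SFCypet-SUMO1-SFYpet FRET protein substrate, 25 nM final. Doses: one dose per compound, 10 µM, 0.5% DMSO. Detection: FRET, CFP and YFP emission. Timing: 50 min reaction at room temperature.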
EBI2 antag = EBI2 receptor antagonists, beta-arrestin recruitment, primary screen, cell-based, luminescence, 7a,25-OHC stimulation, uHTS | 7a,25-OHC stimulated | inhibition, % at 5 µM | actives 0.81% (n = 360,000) | AID 651636, 2012; in the data active means inhibition above about 38%;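 further: enzyme fragment complementation signal reports receptor beta-arrestin coupling in cells; 0% = agonist plus DMSO wells and 100% = wells without agonist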
Target sequence (P32249 whole entry, looked up, the tested form may be a part): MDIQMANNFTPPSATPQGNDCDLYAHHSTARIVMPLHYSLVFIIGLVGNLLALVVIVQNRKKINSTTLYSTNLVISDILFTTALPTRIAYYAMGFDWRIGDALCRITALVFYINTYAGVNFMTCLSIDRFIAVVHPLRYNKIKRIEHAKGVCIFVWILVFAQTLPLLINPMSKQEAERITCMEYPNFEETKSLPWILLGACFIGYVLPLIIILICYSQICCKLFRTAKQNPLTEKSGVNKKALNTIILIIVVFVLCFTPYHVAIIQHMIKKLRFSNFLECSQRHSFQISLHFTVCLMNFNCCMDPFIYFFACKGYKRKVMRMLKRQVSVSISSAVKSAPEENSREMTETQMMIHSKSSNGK
EBI2 conf = EBI2 antagonist hit retest, beta-arrestin, confirmation, cell-based, single concentration, luminescence, 7a,25-OHC stimulation; shares compounds with EBI2 antag; 7a,25-OHC antagonism; inhibition, % at 5 µM; actives 29% (n = 2,400); AID 651997, 2013;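 active means inhibition of at least 50%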
EBI2 ag = EBI2 agonist activity of antagonist hits, confirmation, counter-screen for EBI2 antagonist project, cell-based, single concentration, agonist mode, luminescence; EBI2-expressing cells, 60 min; 0% vehicle, 100% 7α,25-dihydroxycholesterol control; shares compounds with EBI2 antag; activation, % at 5 µM; AID 652000, 2013; 2,400 tested, under 10 active;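 active means activation of at least 50%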
bGal cs = E. coli beta-galactosidase enzyme inhibition, confirmation, counter-screen for EBI2 antagonist project, biochemical, luminescence, single concentration. shares compounds with EBI2 antag. purified beta-galactosidase, luminescent Galacton Star, 15 min. inhibition, % at 5 µM. actives 1% (n = 2,400);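 active means replicate-average signal at least 3 plate SD below neutral wells, shown as high inhibition, flagging enzyme-inhibiting false positives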;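 further: 0% = DMSO wells with enzyme and 100% = wells lacking enzyme; higher means stronger loss of beta-gal luminescence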
* hit, by the source's call; · = not tested or not shown.

SMILES	NR3A LBD binder	MPTP block	SENP1 FRET inh	EBI2 antag	EBI2 conf	EBI2 ag	bGal cs
O=C(NCc1ccc(Cl)cc1)c1ccc(N2CCCC2=O)cc1	-2.8	-1.5	1.3	54.9*	25.1	-0.4	4.5
O=C1C=C(c2ccc(-c3ccccc3)c(F)c2)C[C@@H](c2ccc(F)cc2)C1	0.8	2.2	0.3	22.5	·	·	·
COc1cc2c(cc1OC)C(CNC(=O)C=Cc1cc(OC)c(OC)c(OC)c1)C2 (centres undefined)	·	0.3	-0.3	50.0*	31.5	0.6	3.5
Cc1ccc(S(=O)(=O)N(C)c2ccc(OC(=O)CN3C(=O)NC(C)(c4ccccc4)C3=O)cc2)cc1C (centres undefined)	1.7	-0.7	0.1	-14.3	·	·	·
Cc1ccc(NCC(=O)N2CCN(S(=O)(=O)c3ccccc3)CC2)cc1F	0.8	-1.5	2.1	87.5*	48.3	-0.7	-9.4
O=C(/C=C/c1cccc(F)c1)c1ccc(N2CCOCC2)cc1	1.6	6.0	-7.1	58.2*	37.5	0.3	2.9
CCNc1nc(Nc2ccc(C)c(Cl)c2)c2cnn(C)c2n1	-2.2	-0.5	2.5	23.1	·	·	·
O=C(Cn1nnc2c(sc3nc4c(c(-c5ccccc5)c32)CCC4)c1=O)c1ccccc1	1.5	-1.1	-1.3	29.1*	-0.3	1.3	4.2
CCn1c(SCc2ccc(Cl)cc2Cl)nc2nc3c(cc2c1=O)CCCC3	0.0	-0.3	-2.1	62.8*	38.5	-0.1	13.2
CCC1CCCCN1CCCNC(=O)c1nn(C)c2c1CS(=O)(=O)c1ccccc1-2 (centres undefined)	2.0	0.0	-2.7	-2.1	·	·	·
O=C(COc1ccccc1)OCC(=O)c1c[nH]c2ccccc12	8.6	-0.2	-7.1	-4.5	·	·	·
Cc1ccc(C)c(S(=O)(=O)N2CCN(C(=O)CCNC(=O)c3ccc(Br)cc3)CC2)c1	-0.3	-2.1	2.1	75.2*	32.9	0.7	2.1
O=C(c1ccc2ncsc2c1)N1CCN(c2cccc(C(F)(F)F)c2)CC1	0.9	-1.7	-3.5	53.9*	12.7	-0.2	-10.2
C[C@H](CO)N1C[C@H](C)[C@@H](CN(C)C(=O)c2ccccc2)OCc2cn(nn2)CCCC1=O	·	-2.5	0.0	-6.4	·	·	·
Cc1ccc(S(=O)(=O)N2CCN(C(=O)c3cc4c(s3)CCCC4)CC2)c(C)c1	-0.3	-1.5	1.3	67.7*	34.1	-0.8	-10.9
Cc1ccc(C(=O)Nc2cc(-c3ccn[nH]3)c(C)n(N)c2=O)cc1	-0.6	-2.2	-1.3	0.5	·	·	·
CCCCn1nnnc1C(c1ccc(OC)cc1)N1CCN(C/C=C/c2ccccc2)CC1 (centres undefined)	·	-1.8	-1.9	58.2*	25.5	2.2	12.3
O=C(/C=C/c1ccc(Cl)cc1)N1CCN(c2ccccn2)CC1	-2.6	-1.9	-0.9	93.1*	80.5*	-1.5	-8.1
COc1ccc(-c2nc3c(c(=O)[nH]c(=O)n3Cc3ccccc3)n2Cc2ccccc2)cc1	-0.4	11.4	-0.8	45.4*	9.7	2.2	-7.0
COc1ccc(-n2c(Cc3cccn3C)nnc2SCC(=O)Nc2ccc(C)c(Cl)c2)cc1	-7.8	0.2	-0.9	46.8*	22.8	-0.9	11.1
CC(NC(=O)COC(=O)CCc1nc2ccccc2c(=O)[nH]1)c1ccccc1 (centres undefined)	-0.6	2.3	-9.9	0.2	·	·	·
COc1ccc(N2CCN(C(=O)COc3ccc4ccccc4c3)CC2)cc1	0.8	-1.2	-2.5	85.1*	35.0	0.9	5.2
COc1ccc(-n2c(COc3ccccc3)nnc2SCC(N)=O)cc1	1.0	0.2	-0.5	48.9*	3.5	-1.4	-10.9
COc1ccc(OCC(=O)N2CCN(C(=O)COc3ccc(Br)cc3)CC2)cc1	1.1	1.9	1.9	79.9*	56.4*	0.3	8.9
CCC1NC(=O)c2cc3ccccc3cc2-n2c1nc1cc(C)cc(C)c1c2=O (centres undefined)	·	0.7	-4.3	85.6*	68.7*	-1.1	-10.8
SMILES	NR3A LBD binder	MPTP block	SENP1 FRET inh	EBI2 antag	EBI2 conf	EBI2 ag	bGal cs
CCOc1ccc(S(=O)(=O)N2CCN(C(=O)COc3ccc(Br)cc3)CC2)cc1	0.2	0.0	3.0	87.5*	80.5*	1.2	2.0
COc1ccc(CNC(=O)Cn2nc(C(F)(F)F)c(Br)c2C)cc1	-3.3	0.3	-0.4	5.5	·	·	·
CSc1ccccc1NC(=O)c1cc(-c2cccnc2)nc2ccc(Br)cc12	-3.7	-3.7	0.6	40.7*	16.2	-0.6	-7.4
COCc1cc(C)nc(OCC(=O)N/N=C/c2ccc(O)cc2)c1C#N	-6.8	0.7	-1.5	62.6*	41.2	1.5	6.2
O=C1C=C(c2ccc3ncccc3c2)C[C@@H](c2ccc(F)cc2)C1	-8.1	-2.5	1.2	74.8*	60.6*	-0.5	4.2
C=CCn1c(SCC(=O)Nc2cccc(S(N)(=O)=O)c2)nnc1C1CCCCC1	-1.2	-0.6	0.9	-0.2	·	·	·
Cc1cccc(C)c1-n1nnnc1-c1nc2cc(Br)ccc2[nH]c1=O	·	-1.0	-25.7	17.1	·	·	·
COc1ccc(/C=N/Nc2nc(-c3cccnc3)nc3ccccc23)cc1OC	-18.4	2.4	-113.7	-22.2	·	·	·
CCOc1cccc(-c2nn(-c3ccccc3)cc2/C=C(/C#N)C(=O)NCCCn2ccnc2)c1	-10.9	-1.3	0.3	39.9*	14.2	0.9	8.2
CCOC(=O)C1CCN(C(=O)c2cccc(NS(=O)(=O)c3ccc(F)c(F)c3)c2)CC1	0.5	1.8	1.4	-8.1	·	·	·
COc1ccccc1N1CCN(C(=O)c2cc3c(C)nc4ccccc4c3o2)CC1	-2.0	1.0	1.6	73.5*	53.2*	1.6	3.0
O=C(CSc1nncs1)Nc1ccc2c(c1)OCO2	-0.9	-1.2	1.3	0.5	·	·	·
O=C(Nc1ccc(Cl)cc1)N1CCN(c2ccc3nnc(-c4ccc(F)cc4)n3n2)CC1	27.2*	17.8	1.5	47.6*	48.6	-1.8	-8.2
CCOC(=O)c1ccc(Nc2nc(N)c3cc(OC)c(OC)cc3n2)cc1	4.5	-0.4	2.1	-4.9	·	·	·
CC(=O)O/N=C(\N)c1ccc(-c2csnn2)cc1	-0.3	1.1	-0.7	1.9	·	·	·
O=C(CC1C(=O)NCCN1CCCc1ccccc1)NCCc1ccccc1Cl (centres undefined)	-4.4	-1.1	-7.5	7.9	·	·	·
O=C1C=C(c2cc3ccccc3o2)C[C@@H](c2ccc(F)cc2)C1	-1.8	0.9	2.0	25.5	·	·	·
Cc1ccc(CN(C)C(=O)c2cc(S(=O)(=O)N3CCOCC3)ccc2F)o1	-0.3	-0.2	-0.7	4.4	·	·	·
CCOC(=O)c1ccccc1NC(=O)CSc1nnc(Cc2cccn2C)n1-c1ccc(C)cc1	0.1	-1.5	-3.3	54.4*	29.1	-0.7	-10.2
